# Screening data as filed in PubChem.
# Sampled rows, rich in hits. Any-hit rate of the full collection: about 11%.
# S1P1 ag-PAM = agonists and agonism potentiators of human S1P1 receptor | P21453 | S1P1 CRE-bla cells, forskolin, beta-lactamase FRET, potentiator mode; S1P1 agonist co-added at EC20, 2 nM; 100% = saturating reference agonist, 0% = basal | activation, % at 9.5 µM | hit rate 0.57% among 56,000 | AID 449;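 active = activation above a cutoff set at the mean activation of all tested compounds plus 3 SD, cut at about 54% in these data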;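 note: forskolin at 4 µM as EC80 and the EC20 agonist is SEW2871; 100% = SEW2871 at its EC100 plus forskolin at EC80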
# M1 antag = antagonists of rat M1 muscarinic receptor; CHO-M1 cells, Fluo-4 calcium, ACh EC80 antagonist mode; hits give low values; hit rate 3.4% among 64,000; AID 628; B-score at 10 µM;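 active = calcium fluorescence response, raw or row-and-column corrected B-score, differing from the plate sample mean either way at a set confidence level, mostly lower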
# D1 allo mod = allosteric modulators of human D1 dopamine receptor; P21728; B-score at 10 µM; HEK293 D1, CRE-luciferase, dopamine EC30 potentiation; actives deviate in either direction; hit rate 5.9% among 58,000; AID 641;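 active = luminescence count or its row- and column-corrected plate score outside the 99.7% band of the plate's sample wells, on either side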
# Target sequence (P21728 whole entry, looked up): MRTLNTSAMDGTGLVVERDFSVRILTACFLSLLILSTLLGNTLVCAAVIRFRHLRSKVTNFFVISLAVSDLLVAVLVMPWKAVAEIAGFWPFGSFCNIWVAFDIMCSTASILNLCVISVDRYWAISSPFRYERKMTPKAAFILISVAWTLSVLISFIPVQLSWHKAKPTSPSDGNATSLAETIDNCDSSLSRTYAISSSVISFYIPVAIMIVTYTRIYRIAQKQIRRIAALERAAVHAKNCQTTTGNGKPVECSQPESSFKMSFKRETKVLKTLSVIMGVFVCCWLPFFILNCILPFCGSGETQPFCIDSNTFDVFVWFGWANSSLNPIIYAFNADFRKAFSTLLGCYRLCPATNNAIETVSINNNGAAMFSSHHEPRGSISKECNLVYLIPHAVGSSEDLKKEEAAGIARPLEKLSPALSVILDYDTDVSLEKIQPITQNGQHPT
# S1P3 ag = S1P3 (human) receptor agonism. activation, % at 4.5 µM. Q99500. AID 373. hit rate 0.1% among 60,000. S1P3 NFAT-BLA reporter cells, FRET ratio; relative to 1 µM S1P, basal subtracted;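 active = activation above the screen-wide mean plus 3 SD, cut at about 4.5% in these data, passing the limit was not always enough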
#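 Material: Human S1P3 NFAT-BLA reporter CHO cells | Incubation: Overnight plating, 4 h compound 37 °C, 2 h substrate RT | Signal: FRET β-lactamase substrate fluorescence, excitation 405 nm, 460/535 nm emission ratio, background-subtracted | Compound: 4.5 µM final, single dose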
# M1 ag = M1 muscarinic receptor agonism; CHO-M1 cells, Fluo-4 calcium fluorescence, agonist mode; hits give high values; B-score at 10 µM; hit rate 3% among 64,000;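 active = fluorescence rise, raw or as B-score row- and column-corrected plate score, outside the 99.7% band of its plate's samples, either direction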
# M1 ag confirm = confirmation of rat M1 muscarinic receptor agonists | CHO-M1 cells, Fluo-4 calcium fluorescence, agonist mode; actives lie on both sides | shares compounds with M1 ag | hit rate 19% among 1,700 | fluorescence change (max-min) at 10 µM;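 active = fluorescence change differs from the solvent-only DMSO control mean at a set confidence level in both duplicate runs; inconclusive = differs from solvent-only control mean in just one of two runs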;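 note: an EC20 dose of acetylcholine follows compound addition during the same imaging run; raw fluorescence intensity difference in instrument units with no normalization to controls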
# M4 agonist ctr = rat M4 muscarinic agonism, M1 counter-screen; shares compounds with M1 ag; CHO M4/Gqi5 cells, Fluo-4 calcium fluorescence, agonist mode; actives lie on both sides; fluorescence change (max-min) at 10 µM; hit rate 9% among 1,700;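 active = fluorescence change differing from the plate's solvent-only control wells at 99.7% confidence in both duplicates, whether higher or lower; inconclusive = differs from solvent controls in only one of two duplicates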
# Starred values were filed as active, the others as inactive; ? = inconclusive; nt = not tested or not shown.
SMILES,S1P1 ag-PAM,M1 antag,D1 allo mod,S1P3 ag,M1 ag,M1 ag confirm,M4 agonist ctr
CCCCn1c(=NC(=O)c2ccc3c(c2)OCO3)c(C#N)cc2c(=O)n3cccc(C)c3nc21,-18,-0.87,2,0,13*,?,-44
Cc1ccc(N(C(C)C(=O)N2CCCCC2)S(C)(=O)=O)cc1C (centres undefined),13,-0.0044,0.23,-1,0.45,nt,nt
CCOC(=O)c1c(N)n(CCOC(=O)c2cccs2)c2nc3ccccc3nc12,-11,-1,0.78,0,9.8*,-2.5,-37
COc1ccc(CCNS(=O)(=O)c2ccc3c(c2)OCCO3)cc1,-11,0.084,0.95,0,-1.1,nt,nt
Cn1c(=O)n(C)c2cc(NC(=O)CSc3nnc(-c4ccccc4O)n3-c3ccccc3)ccc21,nt,-1.1,-2,0,-0.38,nt,nt
CN1CCCc2cc3c(C(F)(F)F)cc(=O)oc3nc21,nt,-17*,2.6,0,429*,2526*,2146*
O=C(CN(Cc1ccco1)C(=O)CNS(=O)(=O)c1ccc(F)cc1)NCCc1ccccc1,-3,-0.96,-1.1,0,2.5*,?,?
O=C(Nc1sc2c(c1C(=O)NC1CCCCC1)CCC2)c1ccco1,0,-0.9,1,-1,0.33,nt,nt
O=C1c2ccccc2N2C(=O)c3ccccc3C2N1O (centres undefined),-19,-0.3,nt,-1,-1.7,nt,nt
CCOC(=O)N1CCN(CC(O)COc2ccccc2C(C)C)CC1 (centres undefined),-9,-1,-1.8,-2,13*,65*,-6.6
O=c1ccccn1Cc1ccccc1F,-10,0.42,0.97,0,0.89,nt,nt
CCCCCn1c(CCNC(=O)c2cccs2)nc2ccccc21,nt,0.39,nt,nt,11*,-30*,-79
C=CCn1c(SCC(=O)NC2CCCCC2)nnc1C(C)NC(=O)c1cccs1 (centres undefined),nt,-0.59,-1.8,0,-1.1,nt,nt
COc1cc(NC(=O)C2CC(=O)NC3=C2C(=O)CC(C)(C)C3)c(OC)cc1Cl (centres undefined),-22,-0.082,nt,0,16*,-2.8,-47
CCOC(=O)Cc1csc(NC(=O)COc2ccc(N(C)S(=O)(=O)c3cccs3)cc2)n1,nt,-0.69,-0.9,nt,6.2*,?,-23
O=C1CC(O)(C(F)(F)F)Oc2c1ccc1ccccc21 (centres undefined),20,-1.2,-0.77,1,8.4,nt,nt
CCCOc1cc(C)c(S(=O)(=O)n2ccc(C)n2)cc1C,29,0.21,0.0039,0,0.26,nt,nt
CCOC(=O)c1[nH]c(C)c(C(=O)OCC)c1C,-34,0.14,4.2,1,0.037,nt,nt
Cc1nc2ccccc2c2oc(C(=O)NCc3ccc4c(c3)OCO4)cc12,44,-2*,-2.2,-1,2.6*,-8.3,-35
CC1CCN(C(=O)CSc2nnc(CSc3ncccn3)n2C)CC1,-3,-0.018,0.37,-1,1.6,nt,nt
CN1/C(=N\O)c2cccc3cccc1c23,-2,-0.5,-0.4,0,6.9*,42,-2.9
Cc1cccc(C)c1OCCCCc1c(C)n[nH]c1C,37,-0.85,-0.55,-1,0.14,nt,nt
CCOC(=O)c1ccc(NC(=O)CSc2nnc(Cn3c(=O)sc4ccccc43)n2C)cc1,3,0.19,nt,0,2.3*,3.5,-7
S=c1[nH]nc(-c2ccco2)n1Cc1ccccc1,-12,-0.26,nt,-4,-0.79,nt,nt
COc1ccc(CCNc2ncnc3c2oc2ccccc23)cc1OC,116*,-4.1*,-3.5,-1,7.1*,17,4.6
Cc1ccc(-c2nn3c(-c4ccco4)nnc3c3ccccc23)cc1S(=O)(=O)NCC1CCCO1 (centres undefined),-12,-0.95,-0.51,-1,5.3*,3.3,-30
COc1cc(NC(=O)Cc2nn(C)c(=O)c3ccccc23)cc(OC)c1,nt,-1,-0.48,nt,0.79,nt,nt
O=C(CN1c2cccc3cccc(c23)S1(=O)=O)NCc1ccc2c(c1)OCO2,7,-4*,5.3*,-1,21*,48,-18
CC1CC(=O)c2cnc(Nc3cccc(C(F)(F)F)c3)nc2C1 (centres undefined),-51,0.45,0.39,1,3*,-4.8,0.27
